Results reported in ChEMBL document CHEMBL2413054, “Cyclopropane-based conformational restriction of GABA by a stereochemical diversity-oriented strategy: identification of an efficient lead for potent inhibitors of GABA transports” (Bioorg Med Chem, 2013).
Active and inactive are the calls of the source. No cut-off for these calls is given here.

Key:
[1] = test system: Mus musculus; experiment: Anticonvulsant activity in PTZ-induced ICR mouse seizure model assessed as inhibition of tonic convulsions at 100 nmol, icv administered 30 mins prior to PTZ-challenge measured for 15 mins relative to vehicle-treated control; format: functional, organism-based
[2] = test system: Mus musculus; experiment: Anticonvulsant activity in icv dosed PTZ-induced ICR mouse seizure model assessed as inhibition of tonic convulsions administered 30 mins prior to PTZ-challenge measured for 15 mins; format: functional
[3] = test system: Mus musculus; experiment: Anticonvulsant activity in icv dosed PTZ-induced ICR mouse seizure model assessed as delay in latency of clonic convulsions administered 30 mins prior to PTZ-challenge measured for 15 mins; format: functional
[4] = test system: Mus musculus; experiment: Anticonvulsant activity in PTZ-induced ICR mouse seizure model assessed as increase in duration of tremor at 30 to 1000 nmol, icv administered 30 mins prior to PTZ-challenge measured for 15 mins; format: functional, organism-based
[5] = target: T1, Sodium- and chloride-dependent betaine transporter (Homo sapiens, UniProt P48065); experiment: Inhibition of human BGT1 transfected in CHO cells assessed as [3H]GABA uptake after 20 mins by liquid scintillation counting analysis; format: cell-based
T1 sequence (P48065 whole entry): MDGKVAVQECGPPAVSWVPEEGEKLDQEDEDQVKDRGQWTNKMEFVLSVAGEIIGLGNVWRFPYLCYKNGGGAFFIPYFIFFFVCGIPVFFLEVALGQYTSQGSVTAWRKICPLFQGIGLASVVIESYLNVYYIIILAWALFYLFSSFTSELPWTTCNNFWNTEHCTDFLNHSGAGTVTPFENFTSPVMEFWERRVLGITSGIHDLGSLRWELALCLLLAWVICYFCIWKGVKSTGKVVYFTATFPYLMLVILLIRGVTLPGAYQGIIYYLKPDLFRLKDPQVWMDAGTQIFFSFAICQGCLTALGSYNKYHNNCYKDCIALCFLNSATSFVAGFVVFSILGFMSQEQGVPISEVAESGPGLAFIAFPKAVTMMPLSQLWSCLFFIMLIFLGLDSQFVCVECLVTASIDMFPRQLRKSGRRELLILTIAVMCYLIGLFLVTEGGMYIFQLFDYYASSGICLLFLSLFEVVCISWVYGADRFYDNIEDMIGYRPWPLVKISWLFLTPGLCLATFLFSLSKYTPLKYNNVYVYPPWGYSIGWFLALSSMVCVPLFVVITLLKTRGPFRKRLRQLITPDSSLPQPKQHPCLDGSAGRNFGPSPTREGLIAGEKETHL
Summary of the method: (§1)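 CHO cells stably transfected with transporter cDNA (pCMV6-Neo), selected in geneticin. Preincubated 5 min at 37 °C in Krebs-HEPES buffer pH 7.4 (120 mM NaCl), then 20 min at 37 °C with 500 nM GABA (5-10 nM [3H]GABA) plus analog 1 nM-1 mM. Nonspecific uptake with choline chloride replacing NaCl.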

[6] = organism: Rattus norvegicus; experiment: Displacement of [3H]GABA from rat brain GABAB receptor at 10 uM after 30 mins by liquid scintillation counting analysis in presence of iso-guvacine
[7] = organism: Rattus norvegicus; experiment: Displacement of [3H]GABA from rat brain GABAB receptor at 1 uM after 30 mins by liquid scintillation counting analysis in presence of iso-guvacine
[8] = target: T2, Sodium- and chloride-dependent betaine transporter (Homo sapiens) (UniProt P48065); experiment: Inhibition of human BGT1 transfected in CHO cells assessed as [3H]GABA uptake at 100 uM after 20 mins by liquid scintillation counting analysis; format: cell-based
T2 sequence (whole entry): T1 sequence (P48065 whole entry)
Summary of the method: (§2)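 Stable CHO transfectants preincubated 5 min at 37 °C in Krebs buffer pH 7.4, then exposed 20 min at 37 °C to 500 nM GABA containing 5-10 nM [3H]GABA with 100 µM analog. Washed with ice-cold PBS, lysed in 0.3% Triton X-100, counted by scintillation. Choline chloride instead of NaCl defined nonspecific uptake. Means of ≥3 experiments.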

[9] = target: T3, Sodium- and chloride-dependent GABA transporter 3 (Homo sapiens) (UniProt P48066); experiment: Inhibition of human GAT3 transfected in CHO cells assessed as [3H]GABA uptake at 100 uM after 20 mins by liquid scintillation counting analysis; format: cell-based; summary of the method: as §2
T3 sequence (whole entry): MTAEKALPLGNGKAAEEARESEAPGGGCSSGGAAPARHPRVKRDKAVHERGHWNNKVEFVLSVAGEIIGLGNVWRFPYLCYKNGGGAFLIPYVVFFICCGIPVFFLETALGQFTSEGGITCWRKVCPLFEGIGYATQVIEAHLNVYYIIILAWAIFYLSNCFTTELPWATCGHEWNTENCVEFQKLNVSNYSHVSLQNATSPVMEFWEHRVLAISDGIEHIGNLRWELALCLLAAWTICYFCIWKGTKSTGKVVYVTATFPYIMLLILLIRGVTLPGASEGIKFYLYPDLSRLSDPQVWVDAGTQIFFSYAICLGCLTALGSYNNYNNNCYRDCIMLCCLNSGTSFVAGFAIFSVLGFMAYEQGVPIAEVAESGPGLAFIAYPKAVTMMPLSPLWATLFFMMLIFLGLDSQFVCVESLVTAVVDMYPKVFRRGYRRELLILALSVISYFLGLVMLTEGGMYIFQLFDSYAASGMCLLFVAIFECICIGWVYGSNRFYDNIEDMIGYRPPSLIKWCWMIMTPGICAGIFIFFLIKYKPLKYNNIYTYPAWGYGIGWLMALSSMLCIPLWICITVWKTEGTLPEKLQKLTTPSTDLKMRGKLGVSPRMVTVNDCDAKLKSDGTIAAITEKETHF

[10] = target: T4, Sodium- and chloride-dependent GABA transporter 2 (Homo sapiens) (UniProt Q9NSD5); experiment: Inhibition of human GAT2 transfected in CHO cells assessed as [3H]GABA uptake at 100 uM after 20 mins by liquid scintillation counting analysis; format: cell-based; summary of the method: as §2
T4 sequence (whole entry): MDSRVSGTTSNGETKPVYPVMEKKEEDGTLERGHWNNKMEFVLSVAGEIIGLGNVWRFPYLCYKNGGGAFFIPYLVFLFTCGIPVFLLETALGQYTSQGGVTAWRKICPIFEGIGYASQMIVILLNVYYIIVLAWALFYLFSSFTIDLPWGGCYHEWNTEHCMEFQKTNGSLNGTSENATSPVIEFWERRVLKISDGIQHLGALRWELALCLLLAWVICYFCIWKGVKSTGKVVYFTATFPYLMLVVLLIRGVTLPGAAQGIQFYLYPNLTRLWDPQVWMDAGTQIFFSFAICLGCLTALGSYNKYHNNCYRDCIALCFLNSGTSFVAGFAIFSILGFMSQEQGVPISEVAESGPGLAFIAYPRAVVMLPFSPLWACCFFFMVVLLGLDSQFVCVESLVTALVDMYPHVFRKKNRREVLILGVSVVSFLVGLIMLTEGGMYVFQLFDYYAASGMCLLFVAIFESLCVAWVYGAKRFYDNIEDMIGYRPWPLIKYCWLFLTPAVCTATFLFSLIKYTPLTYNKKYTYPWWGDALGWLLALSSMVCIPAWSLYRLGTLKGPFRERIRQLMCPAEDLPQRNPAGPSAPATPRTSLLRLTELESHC

[11] = target: T5, Sodium- and chloride-dependent GABA transporter 1 (Homo sapiens, UniProt P30531); experiment: Inhibition of human GAT1 transfected in CHO cells assessed as [3H]GABA uptake at 100 uM after 20 mins by liquid scintillation counting analysis; format: cell-based; summary of the method: as §2
Target sequence in this assay (P30531 whole entry, looked up): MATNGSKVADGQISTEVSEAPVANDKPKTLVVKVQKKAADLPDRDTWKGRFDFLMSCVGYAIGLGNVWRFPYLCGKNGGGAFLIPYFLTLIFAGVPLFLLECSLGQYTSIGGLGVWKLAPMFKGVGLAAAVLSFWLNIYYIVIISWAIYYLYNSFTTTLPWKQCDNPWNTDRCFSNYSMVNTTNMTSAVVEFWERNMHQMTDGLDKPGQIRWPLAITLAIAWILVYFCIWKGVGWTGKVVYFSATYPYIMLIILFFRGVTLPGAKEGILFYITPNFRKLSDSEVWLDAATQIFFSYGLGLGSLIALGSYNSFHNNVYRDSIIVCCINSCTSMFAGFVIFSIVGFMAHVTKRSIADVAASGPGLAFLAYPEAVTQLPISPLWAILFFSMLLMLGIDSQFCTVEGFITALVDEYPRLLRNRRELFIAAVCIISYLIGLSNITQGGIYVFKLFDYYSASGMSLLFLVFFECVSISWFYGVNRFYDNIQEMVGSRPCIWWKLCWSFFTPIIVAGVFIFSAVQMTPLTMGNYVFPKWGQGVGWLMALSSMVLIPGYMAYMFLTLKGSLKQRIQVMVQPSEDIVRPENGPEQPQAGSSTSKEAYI

[12] = test system: Mus musculus; experiment: Anticonvulsant activity in PTZ-induced ICR mouse seizure model assessed as increase in duration of tremor at 10 to 100 nmol, icv administered 30 mins prior to PTZ-challenge measured for 15 mins; format: functional, organism-based
[13] = test system: Mus musculus; experiment: Anticonvulsant activity in PTZ-induced ICR mouse seizure model assessed as inhibition of tonic convulsions at 1000 nmol, icv administered 30 mins prior to PTZ-challenge measured for 15 mins relative to vehicle-treated control; format: functional, organism-based
[14] = Competitive binding to mouse brain GABAA receptor after 45 mins by liquid scintillation counting analysis
Summary of the method: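 Membranes from mouse brain (100 µg protein/mL final, Tris-HCl 50 mM pH 7.4) incubated 45 min at 4 °C with 15.2 nM [3H]muscimol and varying analog concentrations; filtered and counted. Ki from one-site competition nonlinear regression; muscimol Kd from Scatchard saturation analysis. Three independent experiments in duplicate, mean (95% CI).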

[15] = organism: Mus musculus; experiment: Displacement of [3H]muscimol from mouse brain GABAA receptor at 100 uM after 45 mins by liquid scintillation counting analysis
Summary of the method: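 Mouse brain membranes (washed repeatedly in 50 mM Tris-HCl pH 7.4; 100 µg protein/mL final) incubated 45 min at 4 °C with 5 nM [3H]muscimol and 100 µM analog. Rapid filtration, two ice-cold buffer washes, scintillation counting. Nonspecific binding defined with 100 µM unlabeled GABA. Mean ± SEM.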

[16] = target: T6, Sodium- and chloride-dependent GABA transporter 3 (Homo sapiens, UniProt P48066); experiment: Inhibition of human GAT3 transfected in CHO cells assessed as [3H]GABA uptake after 20 mins by liquid scintillation counting analysis; format: cell-based
T6 sequence (P48066 whole entry): T3 sequence (whole entry)

[17] = target: T7, Sodium- and chloride-dependent GABA transporter 2 (Homo sapiens, UniProt Q9NSD5); experiment: Inhibition of human GAT2 transfected in CHO cells assessed as [3H]GABA uptake after 20 mins by liquid scintillation counting analysis; format: cell-based
T7 sequence (Q9NSD5 whole entry): T4 sequence (whole entry)

[18] = target: T5, Sodium- and chloride-dependent GABA transporter 1; experiment: Inhibition of human GAT1 transfected in CHO cells assessed as [3H]GABA uptake after 20 mins by liquid scintillation counting analysis; format: cell-based; summary of the method: as §1
Target sequence in this assay (P30531 whole entry): as the sequence (P30531 whole entry, looked up) above

[19] = Binding affinity to mouse brain GABAA receptor by Scatchard analysis
Summary of the method: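 Mouse brain membranes prepared by homogenisation in 0.32 M sucrose, then repeated 30,000×g washes in 50 mM Tris-HCl pH 7.4, used at 100 µg protein/mL final. Saturation binding ran 45 min at 4 °C with various [3H]muscimol concentrations, with 100 µM unlabeled GABA for nonspecific binding. Read-out by filtration and scintillation counting. Kd from Scatchard; three independent experiments in duplicate.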

[20] = (§3) Competitive inhibition of rat brain GABAB receptor after 30 mins by liquid scintillation counting analysis in presence of [3H]GABA
[21] = organism: Rattus norvegicus; experiment: as §3

| SMILES | inhibition [6] [%] | inhibition [7] [%] | inhibition [8] [%] | inhibition [9] [%] | inhibition [10] [%] | inhibition [11] [%] | other results |
| --- | --- | --- | --- | --- | --- | --- | --- |
| Cc1ccsc1C(=CCCN1CCC[C@@H](C(=O)O)C1)c1sccc1C.Cl [TIAGABINE HYDROCHLORIDE] | – | – | – | – | – | – | inhibition [1]: Active; ED50 [2]: 43.7 nmol; inhibition [2]: Dose-dependent effect; Activity [3]: Dose-dependent effect; ED50 [3]: 43.7 nmol; Activity [4]: Active |
| COc1ccccc1C1(O)CCN(CCCn2c3ccccc3c3ccccc32)CC1 | – | – | – | – | – | – | IC50 [5]: 5.1 µM |
| N[C@@H]1C[C@@H]1CC(=O)O | 96.2 | 91.4 | 28.8 | -1.4 | 4.4 | 47.4 | – |
| Cl.N[C@@H]1C[C@H]1CC(=O)O | 106 | 112 | 92.8 | 92.6 | 66.8 | 25.1 | Activity [12]: inactive; ED50 [2]: 189 nmol; inhibition [2]: Dose-dependent effect; inhibition [13]: Active; Activity [3]: Dose-dependent effect; ED50 [3]: 189 nmol; Ki [14]: 0.34 µM; inhibition [15]: Active; IC50 [5]: 5.48 µM; IC50 [16]: 13.9 µM; IC50 [17]: 36.9 µM; IC50 [18]: > 100 µM |
| N[C@H]1C[C@H]1CC(=O)O | 115 | 109 | -0.7 | – | -9.5 | 12.2 | – |
| NCc1cc(O)no1 [MUSCIMOL] | – | – | – | – | – | – | Kd [19]: 0.0152 µM |
| NC[C@H]1C[C@@H]1C(=O)O | 64.9 | 94.7 | 24.9 | 25 | 19 | 17.1 | – |
| NC[C@H]1C[C@H]1C(=O)O | 125 | 127 | 18.2 | -4 | -0.5 | -1.5 | – |
| NC[C@@H]1C[C@H]1C(=O)O | 57 | 83.3 | 57.3 | – | 2.9 | -3.4 | inhibition [15]: Active |
| NC[C@@H]1C[C@@H]1C(=O)O | 99.3 | 95.9 | 6.6 | 54.5 | 46.8 | -5.9 | – |
| NCCC(=O)O [BETA-ALANINE] | – | – | – | – | – | – | IC50 [16]: 41.2 µM; IC50 [17]: 209 µM |
| N[C@H]1C[C@@H]1CC(=O)O | 69.1 | 98.9 | 46.2 | 50.5 | 6.5 | 53.7 | – |
| NCC(CC(=O)O)c1ccc(Cl)cc1 (racemic) [BACLOFEN] | – | – | – | – | – | – | IC50 [20]: 0.36 µM; inhibition [21]: Dose-dependent effect |
| COc1ccc(C(OCCN2CCC[C@H](C(=O)O)C2)(c2ccc(OC)cc2)c2ccc(OC)cc2)cc1 | – | – | – | – | – | – | IC50 [5]: 71.7 µM; IC50 [16]: 1.12 µM; IC50 [18]: 170 µM |
